According to ChEMBL document CHEMBL1125914, “Activity of acyclic 6-(phenylselenenyl)pyrimidine nucleosides against human immunodeficiency viruses in primary lymphocytes” (J Med Chem, 1991):

Key:
[1] = Antiviral activity against human peripheral blood mononuclear cells, infected with HIV-1(strain LAV).; type: functional
Outline: (§1)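 Primary human PBM cells infected with virus and exposed to compound. Virus in cell supernatant was quantified on day 6 post-infection by reverse transcriptase assay using poly(rA)n-oligo(dT)12-18 template-primer on disrupted virions. EC50 derived from the concentration-response curve by the Chou–Talalay median-effect method.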

Vero [2] = test: Antiviral activity against Vero cells, infected with HSV-1.; type: functional, cell-based; settings: Chlorocebus sabaeus
Outline: (§2)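 Plaque reduction assay in Vero cells infected with HSV-1 strain F. Median effective concentration taken from the concentration-response curve by the Chou–Talalay median-effect method.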

[3] = The compound was tested for toxicity in Vero cells.; type: cell-based; settings: Chlorocebus sabaeus (African green monkey)
[4] = The compound was tested for toxicity in Vero cells; type: cell-based; settings: Chlorocebus sabaeus (African green monkey)
Nucleic Acid = test: Inhibitory activity against DNA polymerase-alpha derived from peripheral blood mononuclear cells; design: species or system Homo sapiens
Outline: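 Selectivity counter-screen against DNA polymerase α purified from human PBM cells. Median inhibitory concentration derived from the concentration-response curve by the Chou–Talalay median-effect method.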

[5] = Antiviral activity against human peripheral blood mononuclear cells, infected with HIV-2(strain ROD-2); type: functional
Outline: (§3)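 Human PBM cells were infected with HIV-1 strain LAV or HIV-2 strain ROD-2. On day 6 after infection, virus in the cell supernatant was quantitated by reverse transcriptase assay using poly(rA)n-oligo(dT)12-18 as template-primer. EC50 was derived from the concentration-response curve by the Chou–Talalay median-effect method.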

[6] = Antiviral activity against human peripheral blood mononuclear cells, infected with HIV-1(strain LAV); type: functional; outline: as §3
[7] = The compound was tested for toxicity in peripheral blood mononuclear cells; type: functional, Homo sapiens
Vero [8] = test: Antiviral activity against Vero cells, infected with HSV-1; type: functional, cell-based; settings: Chlorocebus sabaeus; outline: as §2
[9] = The compound was tested for toxicity in peripheral blood mononuclear cells.; type: functional, Homo sapiens
[10] = Antiviral activity against human peripheral blood mononuclear cells, infected with HIV-2(strain ROD-2).; type: functional; outline: as §1
[11] = molecular target: T1, Human immunodeficiency virus type 1 reverse transcriptase (Human immunodeficiency virus 1, UniProt Q72547); test: Inhibition of HIV-1 reverse transcriptase.
[12] = molecular target: T1, Human immunodeficiency virus type 1 reverse transcriptase; test: Inhibition of HIV-1 reverse transcriptase recombinant p66

For `O=c1[nH]c(=O)n(COCCO)cc1Cl`, the EC50 [1] was greater than 100 µM, the EC50 (Vero [2]) was greater than 100 µM and the IC50 [3] was greater than 100 µM.

Work on `O=c1[nH]c(=O)n(COCCO)c([Se]c2ccccc2)c1Cl` yielded an IC50 [4] of 7.5 µM, an IC50 (Nucleic Acid) greater than 100 µM and an EC50 [5] of 7.9 µM. For the same molecule, the EC50 [6] was 3.1 µM, the IC50 [7] was greater than 100 µM and the EC50 (Vero [8]) was greater than 100 µM.

Work on `Cc1c([Se]c2ccccc2)n(COCCO)c(=O)[nH]c1=O` yielded an IC50 [4] greater than 100 µM, an IC50 (Nucleic Acid) greater than 100 µM and an EC50 [5] of 25.6 µM. The EC50 [6] was 0.96 µM, the IC50 [7] was greater than 200 µM and the EC50 (Vero [8]) was greater than 100 µM.

With `Cc1c([Se]c2ccccc2)n(COCCO)c(=S)[nH]c1=O` the IC50 [4] was 60.7 µM, the IC50 (Nucleic Acid) was greater than 100 µM and the EC50 [5] was 5.8 µM. For the same molecule, the EC50 [6] was 2.8 µM, the IC50 [7] was greater than 100 µM and the EC50 (Vero [8]) was greater than 100 µM.

Molecule `O=c1ccn(COCCO)c(=O)[nH]1` has an IC50 [4] greater than 100 µM, an EC50 [6] greater than 100 µM and an IC50 [7] greater than 100 µM. It also gave an EC50 (Vero [8]) greater than 100 µM.

Work on `O=c1cc([Se]c2ccccc2)n(COCCO)c(=O)[nH]1` yielded an IC50 [4] greater than 100 µM, an IC50 (Nucleic Acid) greater than 100 µM and an EC50 [5] of 9.6 µM. For the same molecule, the EC50 [6] was 13 µM, the IC50 [7] was greater than 100 µM and the EC50 (Vero [8]) was greater than 200 µM.

Molecule `Cc1cn(COCCO)c(=O)[nH]c1=O` has an EC50 [1] greater than 100 µM, an IC50 [9] greater than 100 µM and an EC50 (Vero [2]) greater than 100 µM. It also gave an IC50 [3] greater than 100 µM.

In the case of `O=c1[nH]c(=O)n(COCCO)cc1F`, the EC50 [1] is reported as greater than 100 µM, the IC50 [9] is reported as 67 µM and the EC50 (Vero [2]) is reported as greater than 100 µM. It also gave an IC50 [3] greater than 100 µM.

`O=c1[nH]c(=O)n(COCCO)cc1Br` showed an EC50 [1] greater than 100 µM, an IC50 [9] of 100 µM and an EC50 (Vero [2]) greater than 100 µM. It also gave an IC50 [3] greater than 100 µM.

For `Cc1cn(COCCO)c(=S)[nH]c1=O`, the EC50 [1] was greater than 100 µM, the IC50 [9] was greater than 100 µM and the EC50 (Vero [2]) was greater than 100 µM. For the same molecule, the IC50 [3] was greater than 100 µM.

Work on `O=c1[nH]c(=O)n(COCCO)c([Se]c2ccccc2)c1F` yielded an IC50 [4] of 25.7 µM, an IC50 (Nucleic Acid) greater than 100 µM and an EC50 [5] of 9.1 µM. For the same molecule, the EC50 [6] was 2 µM, the IC50 [7] was greater than 100 µM and the EC50 (Vero [8]) was greater than 100 µM.

With `O=c1[nH]c(=O)n(COCCO)c([Se]c2ccccc2)c1Br` the IC50 [4] was 8.2 µM, the IC50 (Nucleic Acid) was greater than 100 µM and the EC50 [5] was 2 µM. The EC50 [6] was 3.7 µM, the IC50 [7] was greater than 100 µM and the EC50 (Vero [8]) was greater than 100 µM.

In the case of `Cc1c(Sc2ccccc2)n(COCCO)c(=O)[nH]c1=O` [HEPT], the IC50 (Nucleic Acid) is reported as greater than 100 µM, the EC50 [1] is reported as 5.3 µM and the IC50 [9] is reported as greater than 100 µM. The EC50 (Vero [2]) was greater than 100 µM, the IC50 [3] was greater than 100 µM and the EC50 [10] was greater than 100 µM. For the same molecule, the IC50 [11] was 17.5 µM.

With `Cc1cn([C@H]2C[C@H](N=[N+]=[N-])[C@@H](CO)O2)c(=O)[nH]c1=O` [ZIDOVUDINE] the IC50 [4] was 26 µM, the IC50 (Nucleic Acid) was greater than 100 µM and the EC50 [5] was less than 0.002 µM. The IC50 [12] was less than 0.1 µM, the EC50 [6] was 0.004 µM and the IC50 [7] was greater than 100 µM. It also gave an EC50 (Vero [8]) greater than 100 µM.
